Compound activity deposited in PubChem BioAssay by The Scripps Research Institute Molecular Screening Center.
In the library only some 2.5% were active in any assay of this set; here they are far more common.
HTRA1 inh – blocks human HTRA1 serine peptidase | Q92743 | recombinant HTRA1, FP-rhodamine activity-based probe, fluorescence polarization | inhibition, % at 5.96 µM | 340,000 compounds, 0.5% hits | AID 504803; in the data active means inhibition above about 36%
Target sequence (Q92743 whole entry, looked up): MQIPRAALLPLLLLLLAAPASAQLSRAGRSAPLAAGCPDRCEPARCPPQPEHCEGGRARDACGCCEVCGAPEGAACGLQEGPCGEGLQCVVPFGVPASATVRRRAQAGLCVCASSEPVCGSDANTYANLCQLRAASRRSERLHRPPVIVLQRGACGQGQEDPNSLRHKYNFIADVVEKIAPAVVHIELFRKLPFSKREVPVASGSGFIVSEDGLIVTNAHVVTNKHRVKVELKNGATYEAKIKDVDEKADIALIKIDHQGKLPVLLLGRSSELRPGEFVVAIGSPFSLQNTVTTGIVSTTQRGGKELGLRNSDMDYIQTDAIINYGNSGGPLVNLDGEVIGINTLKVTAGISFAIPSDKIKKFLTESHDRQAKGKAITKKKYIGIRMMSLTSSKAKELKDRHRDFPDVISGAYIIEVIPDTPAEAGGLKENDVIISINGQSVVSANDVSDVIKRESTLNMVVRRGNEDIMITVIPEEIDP
ABHD4 inh – inhibits mouse alpha/beta hydrolase domain 4. 370,000 compounds, 0.54% hits. purified mABHD4, FP-Rh probe fluorescence polarization. Q8VD66. AID 720543. inhibition, % at 8.92 µM;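 active means inhibition exceeding the mean over every tested compound plus 3 SD, cut at about 30% in these data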
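Doses – 8.92 µM, single dose · Material – wild-type mouse ABHD4 protein · Replication – single well per compound (singlicate) · Measure – percent inhibition of probe binding, normalized to plate controls · Schedule – 45 min compound pre-incubation plus 60 min probe step, 25 °C · Detection – fluorescence polarization with parallel and perpendicular emission, 525/598 nm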
SIAE primary – inhibitors of human sialic acid acetylesterase SIAE; AID 1053197; 370,000 compounds, 0.69% hits; inhibition, % at 9.66 µM; Q9HAT2; SIAE FP-Rh probe binding, fluorescence polarization;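 active means inhibition above a cutoff: mean of compounds within the control limits plus 3 SD of those, cut at about 17% in these data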
TCR CD3 inh – human TCR-CD3 binding inhibition | TAMRA-labeled TCR probe fluorescence, biochemical | inhibition, % at 9.4 µM | 360,000 compounds, 0.37% hits;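 further: recombinant mutant TCR 2C K166C tagged with TAMRA read by polarization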
PRMT1 FP inh – PRMT1 (human) inhibition, primary screen. recombinant PRMT1, activity-based probe fluorescence polarization. inhibition, % at 2.79 µM. AID 652257. 370,000 compounds, 1.3% hits;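 active means inhibition above about 21% made by adding two undisclosed values, limit read from the data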
BSA probe FL – interferes with TAMRA-BSA probe, flagging TCR-CD3 hits. TAMRA-labeled BSA probe fluorescence counterscreen. inhibition, % at 9.4 µM. 1,200 compounds, 10% hits. shares compounds with TCR CD3 inh; in the data active means inhibition above about 23%
TCR-CD3 conf – confirmation of human TCR-CD3 interaction inhibitors. shares compounds with TCR CD3 inh. TAMRA-labeled TCR probe fluorescence binding assay. inhibition, % at 9.4 µM. 1,200 compounds, 48% hits. AID 652036
Each line names hits and unclear results; the compound was inactive in the other large screens (follow-up assays come after a bar, where shown); ! = a repeat was not active. Unless noted, no stated cut-off is given here; in the data, active means inhibition above about 19%; inactive means the rest.

COc1ccccc1OCc1ccc(C(=O)Nc2ccncc2)o1	TCR CD3 inh 32 | BSA probe FL inactive | TCR-CD3 conf inactive
COC(=O)[C@H](C(C)C)N1CCc2nnn(CC3CCCCC3)c2-c2cc(F)ccc2S1(=O)=O	none (no result: HTRA1 inh, TCR CD3 inh)
CC(C)C[C@H](NC(=O)c1nccs1)C(=O)N1CCC[C@H]1C(=O)NCc1ccccc1	none (no result: HTRA1 inh)
Cc1ccc(C(=O)CCC(=O)NNC(=O)c2ccccc2O)cc1	TCR CD3 inh 21 | BSA probe FL inactive | TCR-CD3 conf 23
O=C(C(=O)N1CCC(c2ccccc2)CC1)c1ccc(F)c(F)c1	TCR CD3 inh 24 (no result: HTRA1 inh) | BSA probe FL inactive | TCR-CD3 conf inactive
CCOC(=O)NC(=O)/C(C#N)=N\Nc1cccc(Cl)c1	none
Cc1cccc(Cn2cc(CN3CC(N(C)CCOC(=O)c4cc(C)cc(C)c4)CS3(=O)=O)nn2)c1 (stereo unspecified)	none (no result: HTRA1 inh, TCR CD3 inh)
CN1CCC(OC(c2ccccc2)c2ccc(Cl)cc2)C1 (stereo unspecified)	TCR CD3 inh 31 | BSA probe FL inactive | TCR-CD3 conf inactive
Oc1ccccc1-c1csc(-c2ccccc2)n1	none
Cc1cccc(C)c1NC(=O)CN1C(=O)NC(C)(CCc2ccccc2)C1=O (stereo unspecified)	TCR CD3 inh 59 | BSA probe FL inactive | TCR-CD3 conf inactive
Cn1c(=O)c2cc(S(=O)(=O)N3CCN(Cc4ccccc4)CC3)ccc2n(C)c1=O	none (no result: HTRA1 inh, TCR CD3 inh)
COc1ccc(C(=O)/C=C/C(=O)N(CC(=O)NC2CCCCC2)Cc2ccccc2)c(O)c1	none
O=C(NCc1ccccc1Cl)O[C@H]1CC[C@@]23CCCN2C(=O)CCC[C@H]3C1	none (no result: HTRA1 inh, TCR CD3 inh)
O=C(Nc1nnc([C@H]2C[C@H](O)[C@@H](CO)O2)s1)c1cccc(Oc2ccccc2)c1	TCR CD3 inh 21 (no result: HTRA1 inh) | BSA probe FL inactive | TCR-CD3 conf inactive
CCCN(Cc1cc2cc(OC)ccc2[nH]c1=O)C(=O)c1ccco1	none
O=C(CNC(=O)c1ccccc1Br)N/N=C\c1cc([N+](=O)[O-])cc(Br)c1O	TCR CD3 inh 69 | BSA probe FL inactive | TCR-CD3 conf 61
COc1ccc(C(=O)Nc2nnc(CC(=O)N/N=C/c3ccc(O)cc3O)s2)cc1	TCR CD3 inh 23 | BSA probe FL inactive | TCR-CD3 conf 35
O=C(CP(=O)(c1ccccc1)c1ccccc1)N/N=C/c1cc(Br)cc(Br)c1O	TCR CD3 inh 50 | BSA probe FL inactive | TCR-CD3 conf 51
O=C1C2C3C=CC(CO)(O3)C2C(=O)N1c1ccccc1-c1ccccc1 (stereo unspecified)	none (no result: ABHD4 inh, SIAE primary, TCR CD3 inh, PRMT1 FP inh)
O=C(NCCc1ccccc1)OCc1cn(Cc2cccc(C(F)(F)F)c2)nn1	none (no result: HTRA1 inh, TCR CD3 inh)
Cc1noc(C)c1NC(=O)Nc1ccc2c(c1)C(=O)N(C)[C@H]1CC[C@H](CC(=O)NCc3ccc(Cl)cc3)O[C@@H]1CO2	none (no result: HTRA1 inh, TCR CD3 inh)
CCC(C)NC(=O)CN1C(=O)C2CCCCN2C(=O)c2ccccc21 (stereo unspecified)	none (no result: HTRA1 inh, TCR CD3 inh)
CCn1c(CSc2nc3ccccc3s2)nnc1SCC(=O)c1ccc(Cl)cc1	none
OC[C@@H](O)C(O)[C@@H](O)CO (stereo partly specified)	TCR CD3 inh 47 (no result: HTRA1 inh) | BSA probe FL inactive | TCR-CD3 conf inactive
Nc1[nH]c(C(=O)c2ccccc2)c(-c2ccc([N+](=O)[O-])cc2)c1C(=O)NCCc1c[nH]c2ccccc12	none (no result: HTRA1 inh)
Oc1ccc(C2CNCCc3c2cc(O)c(O)c3Cl)cc1 (stereo unspecified)	none
O=c1c(-c2c(O)cc(O)c3c(=O)cc(-c4ccc(O)cc4)oc23)c(-c2ccc(O)cc2)oc2cc(O)cc(O)c12	TCR CD3 inh 31 | BSA probe FL inactive | TCR-CD3 conf 23
Cn1c(=O)c(C(=O)NNC(=O)c2cccc(Cl)c2)c(O)c2ccccc21	TCR CD3 inh 22 | BSA probe FL inactive | TCR-CD3 conf inactive
CC(=O)Nc1ccc(C2=NNC(=Nc3cccc(S(=O)(=O)N(C)C)c3)SC2)cc1	none (no result: ABHD4 inh, SIAE primary, TCR CD3 inh, PRMT1 FP inh)
COc1ccc2[nH]c3c(c2c1)CCN[C@]31C(=O)N(c2ccccc2)c2ccccc21	none (no result: HTRA1 inh, TCR CD3 inh)
O=C(CN1CCN(c2ccccc2)CC1)N1CCc2[nH]c3ccccc3c2C1	TCR CD3 inh 22 | BSA probe FL inactive | TCR-CD3 conf inactive
COC(=O)[C@]12C[C@H](CC(=O)NCCc3ccccc3OC)C(=O)N(Cc3ccco3)C1=C[C@H](COCc1ccccc1)O[C@@H]2C	none (no result: HTRA1 inh, TCR CD3 inh)
COc1cc(OC)c(N(C)S(=O)(=O)c2cccc(C(=O)Nc3nnc(C4CC4)s3)c2)cc1Cl	TCR CD3 inh 21 | BSA probe FL inactive | TCR-CD3 conf inactive
CCC1CCCCN1c1nc(-c2ccncc2)nc2ccccc12 (stereo unspecified)	TCR CD3 inh 44 | BSA probe FL inactive | TCR-CD3 conf inactive
CCOC(=O)C1CCCN(C(=O)c2cc(-c3ccco3)nc3ccccc23)C1 (stereo unspecified)	TCR CD3 inh 21 | BSA probe FL inactive | TCR-CD3 conf inactive
O[C@H](COc1ccc(Cl)cc1)CN1CCC(C(O)(c2ccccc2)c2ccccc2)CC1	none (no result: HTRA1 inh, TCR CD3 inh)
O=C(N[C@H](C(=O)N1CCC[C@H]1C(=O)NC1CCCC1)c1ccccc1)C1CCCC1	none (no result: HTRA1 inh)
Cc1ccc2c(CC(=O)NNC(=O)c3ccccc3O)coc2c1	TCR CD3 inh 20 | BSA probe FL inactive | TCR-CD3 conf 21
COC(=O)C(Cc1c[nH]c2ccccc12)NC(=O)CNC(C)=O (stereo unspecified)	none
CCCS(=O)(=O)N1CCCC(C(=O)NCCCN(Cc2ccccc2)C(C)C)C1 (stereo unspecified)	TCR CD3 inh 65 | BSA probe FL inactive | TCR-CD3 conf inactive
O=S(=O)(c1ccc2ccccc2c1)N1CCOCC1	none
CC(NC(=O)CSC1=NCCS1)c1ccccc1 (stereo unspecified)	none
CCN1CCN(Cc2ccc(NC(=O)c3ccc(C)c(NC(=O)c4c[nH]c5cc(C(F)(F)F)ccc5c4=O)c3)cc2C(F)(F)F)CC1	TCR CD3 inh 24 | BSA probe FL inactive | TCR-CD3 conf 21!
O=C(Nc1ccc(Cl)c(Cl)c1)Oc1ccc(NC(=O)c2ccco2)cc1	TCR CD3 inh 40 | BSA probe FL inactive | TCR-CD3 conf inactive
CCOC(=O)[C@@]12CN(C(=O)OC(C)(C)C)CC=C1N(Cc1ccc(OC)cc1)C(=O)[C@H]2CC(=O)N1CCCCC1	none (no result: HTRA1 inh, TCR CD3 inh)
O=C(CSc1cccc[n+]1[O-])Nc1cc(Cl)ccc1[N+](=O)[O-]	none
S=c1[nH]nc(-c2n[nH]c3c2CCC3)n1/N=C/C=C/c1ccco1	TCR CD3 inh 27 (no result: HTRA1 inh) | BSA probe FL inactive | TCR-CD3 conf inactive
COc1ccc(Cn2nnnc2C(C(C)C)N2CCN(c3ccccc3OC)CC2)cc1 (stereo unspecified)	none
COc1ccccc1-c1nnc(SCC(=O)N2CCCC2)o1	TCR CD3 inh 21 | BSA probe FL inactive | TCR-CD3 conf inactive
